# Measurements pooled from the literature.
# Lines come from different studies, so protocols differ.
# PDE4D: 3',5'-cyclic-AMP phosphodiesterase 4D (PDE4D, Homo sapiens, UniProt Q08499)
# MTNR1B: Melatonin receptor type 1B (MTNR1B, Homo sapiens, UniProt P49286)
Compound,target,test,test system,setting,measurement,result
Nc1ncc(-c2nc(N3CCOCC3)nc(N3CCOCC3)n2)c(C(F)F)n1,"Non-receptor tyrosine-protein kinase TNK1 (TNK1, Homo sapiens, UniProt Q13470)","binding, competition with immobilised ligand",,10 µM,remaining binding,83%
CC1(C)[C@@H](O[C@H]2O[C@H](C(=O)O)[C@@H](O)[C@H](O)[C@H]2O[C@@H]2O[C@H](C(=O)O)[C@@H](O)[C@H](O)[C@H]2O)CC[C@]2(C)[C@H]3C(=O)C=C4[C@@H]5C[C@@](C)(C(=O)O)CC[C@]5(C)CC[C@@]4(C)[C@]3(C)CC[C@@H]12,PDE4D,"enzyme activity, inhibitor, radiometric",,50 µM,inhibition,10.9%
COc1ncccc1-c1cnn2ccc(N3CCN(C(=O)OC(C)C)CC3)nc12,"Mitogen-activated protein kinase 7 (MAPK7, Homo sapiens, UniProt Q13164)","binding, competition with immobilised ligand",,1 µM,remaining binding,100%
COc1ccc2[nH]cc(CCNC(=O)CI)c2c1,MTNR1B,"GTPγS binding, agonist, radiometric",,cell membranes,Emax,123%
CCN(CC)CCCC[C@H](NC(=O)[C@H](CC(C)C)NC(=O)[C@H](C)NC(=O)[C@H](Cc1ccccc1)NC(=O)c1ccc(C(C)(C)C)cc1)C(=O)N[C@@H](CO)C(=O)OC,"Bromodomain adjacent to zinc finger domain protein 1A (BAZ1A, Homo sapiens, UniProt Q9NRL2)","thermal stability, DSF",,25 µM,ΔTm,-1.44 °C
O=C(O)CC(O)(CC(=O)O)C(=O)O,PDE4D,"enzyme activity, inhibitor, radiometric",,5 µM,inhibition,16.6%
Cc1nn(C)cc1-c1nc2c(N3CCN(Cc4ccc(Cl)cc4)CC3)c(Cl)cnc2[nH]1,"Calcium/calmodulin-dependent protein kinase type 1G (CAMK1G, Homo sapiens, UniProt Q96NX5)","binding, competition with immobilised ligand",,1 µM,remaining binding,100%
c1ccc(C(NCCNC(c2ccccc2)c2ccccc2)c2ccccc2)cc1,"Phospholipase A2, major isoenzyme (PLA2G1B, Sus scrofa, UniProt P00592)","cell-free assay, inhibitor",,10 µM,inhibition,4%
COc1cc(O)ccc1/C=C/C(=O)c1ccc(O)cc1,PDE4D,"enzyme activity, inhibitor, radiometric",,5 µM,inhibition,-1.92%
CC[C@H](C)[C@@H]1NC(=O)[C@@H]2CSSC[C@H](NC(=O)[C@@H](NC(=O)CN)[C@@H](C)O)C(=O)N[C@@H](CC(N)=O)C(=O)N[C@@H]([C@@H](C)O)C(=O)N3CCC[C@H]3C(=O)NCC(=O)N[C@H]3CSSC[C@H](NC(=O)[C@H](CCSC)NC(=O)[C@H](CC(C)C)NC(=O)[C@H](CCCNC(=N)N)NC(=O)CNC(=O)CNC(=O)[C@H](CC(=O)O)NC1=O)C(=O)NCC(=O)N[C@@H](CCC(=O)O)C(=O)N[C@@H]([C@@H](C)O)C(=O)N[C@H](C(=O)N[C@H](C(=O)NCC(=O)O)C(C)C)CSSC[C@H](NC(=O)[C@H]([C@@H](C)O)NC3=O)C(=O)N[C@@H](CO)C(=O)N[C@@H](Cc1c[nH]c3ccccc13)C(=O)N1CCC[C@H]1C(=O)N[C@@H](C(C)C)C(=O)N2,"Prothrombin (F2, Homo sapiens, UniProt P00734)","binding, SPR",,,kon,1000 to 10000 M⁻¹ s⁻¹
C[C@@]12C[C@@]3(O)O[C@@H](O1)[C@]1(COC(=O)c4ccccc4)[C@H]3C[C@@]12O[C@@H]1O[C@H](CO)[C@@H](O)[C@H](O)[C@H]1O,PDE4D,"enzyme activity, inhibitor, radiometric",,50 µM,inhibition,2.88%
COc1ccc2cccc(C(CO)CNC(=O)CF)c2c1 (stereo not drawn),MTNR1B,"β-arrestin recruitment, agonist",MT2,90 min,Emax,101%
